Calls of active or inactive are those of the source. The rule behind the calls is not given here.
Assays:
[1] = molecular target: Sphingosine 1-phosphate receptor 1 (Macaca mulatta, UniProt H9EUW9); test: Agonist activity at monkey S1P1 receptor assessed as cAMP accumulation by HTRF assay; format: functional
How it was run: (§1)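 HTRF cyclase (cAMP) functional assay at S1P1 of each species; EC50 taken as mean of three or more replicates; efficacy given as % agonism relative to S1P.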

[2] = system: Rattus norvegicus; test: Induction of body weight regain in Lewis rat collagen-induced arthritis model at 3 mg/kg, po qd measured on day 17 (reference value: 160.3 +/- 2.3 g); format: functional
[3] = Drug level in Sprague-Dawley rat brain at 14.5 ug/hr/kg dosed as constant infusion measured after 48 hrs; format: ADME, organism-based; details: iv, read-out: Drug uptake
How it was run: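 Male Sprague–Dawley rats given constant infusion at 14.5 μg/h/kg for 48 h; brain and plasma concentrations measured at 48 h.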

[4] = molecular target: Cytochrome P450 2C9 (Homo sapiens, UniProt P11712); test: Inhibition of CYP2C9 (unknown origin); format: ADME
Sequence of Cytochrome P450 2C9 (P11712 whole entry): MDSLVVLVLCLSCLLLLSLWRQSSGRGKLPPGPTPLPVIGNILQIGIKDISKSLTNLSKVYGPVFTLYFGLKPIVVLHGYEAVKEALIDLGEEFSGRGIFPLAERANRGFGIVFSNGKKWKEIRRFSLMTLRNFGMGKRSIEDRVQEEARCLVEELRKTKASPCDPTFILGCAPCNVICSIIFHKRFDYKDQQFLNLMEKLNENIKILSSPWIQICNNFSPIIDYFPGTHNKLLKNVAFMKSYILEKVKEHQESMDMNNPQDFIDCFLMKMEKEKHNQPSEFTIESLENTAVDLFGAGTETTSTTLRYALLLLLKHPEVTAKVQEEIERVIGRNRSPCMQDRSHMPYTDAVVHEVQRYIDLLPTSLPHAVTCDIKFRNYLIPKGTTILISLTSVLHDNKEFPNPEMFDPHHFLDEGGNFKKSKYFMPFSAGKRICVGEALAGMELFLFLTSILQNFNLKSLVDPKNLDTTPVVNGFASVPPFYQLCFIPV

[5] = Cmax in Sprague-Dawley rat at 300 mg/kg; format: ADME, organism-based; set-up: dose 300 mg/kg; details: in vivo
How it was run: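 Sprague–Dawley rats dosed at 300 and 1000 mg/kg in a separate dose-proportionality exposure study; Cmax determined.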

[6] = molecular target: Sphingosine 1-phosphate receptor 1 (Mus musculus) (UniProt O08530); test: Agonist activity at mouse S1P1 receptor assessed as cAMP accumulation by HTRF assay relative to S1P; format: functional; how it was run: as §1
Sequence of Sphingosine 1-phosphate receptor 1 (Mus musculus) (O08530 whole entry): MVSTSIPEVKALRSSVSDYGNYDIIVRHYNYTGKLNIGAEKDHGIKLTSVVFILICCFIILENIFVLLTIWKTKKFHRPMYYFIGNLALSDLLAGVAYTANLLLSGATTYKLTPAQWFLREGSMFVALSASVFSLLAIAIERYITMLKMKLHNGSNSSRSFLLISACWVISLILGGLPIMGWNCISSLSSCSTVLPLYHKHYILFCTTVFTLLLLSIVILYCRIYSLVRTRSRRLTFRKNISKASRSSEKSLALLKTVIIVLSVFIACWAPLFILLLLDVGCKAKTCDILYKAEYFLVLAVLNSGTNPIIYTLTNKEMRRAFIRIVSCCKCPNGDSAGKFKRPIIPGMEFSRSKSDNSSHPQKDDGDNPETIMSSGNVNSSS

[7] = system: Rhesus monkey; test: Systemic clearance in monkey at 1 mg/kg, iv relative to liver blood flow; format: ADME, organism-based, Macaca mulatta; set-up: dose 1 mg/kg, route intravenous; details: in vivo
[8] = Systemic clearance in rat at 1 mg/kg, iv; format: ADME, organism-based; set-up: dose 1 mg/kg, route intravenous; details: in vivo
[9] = system: Rattus norvegicus; test: Reduction in ankle diameter in Lewis rat collagen-induced arthritis model at 3 mg/kg, po qd measured on day 17 (reference value: +/- inches); format: functional
How it was run: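 Female Lewis rats with collagen-induced arthritis, prophylactic daily oral dosing; ankle diameter (inches) and body weight recorded at day 17 end point; mean ± SEM.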

[10] = molecular target: Cytochrome P450 2C19 (Homo sapiens, UniProt P33261); test: Inhibition of CYP2C19 (unknown origin); format: ADME
Sequence of Cytochrome P450 2C19 (P33261 whole entry): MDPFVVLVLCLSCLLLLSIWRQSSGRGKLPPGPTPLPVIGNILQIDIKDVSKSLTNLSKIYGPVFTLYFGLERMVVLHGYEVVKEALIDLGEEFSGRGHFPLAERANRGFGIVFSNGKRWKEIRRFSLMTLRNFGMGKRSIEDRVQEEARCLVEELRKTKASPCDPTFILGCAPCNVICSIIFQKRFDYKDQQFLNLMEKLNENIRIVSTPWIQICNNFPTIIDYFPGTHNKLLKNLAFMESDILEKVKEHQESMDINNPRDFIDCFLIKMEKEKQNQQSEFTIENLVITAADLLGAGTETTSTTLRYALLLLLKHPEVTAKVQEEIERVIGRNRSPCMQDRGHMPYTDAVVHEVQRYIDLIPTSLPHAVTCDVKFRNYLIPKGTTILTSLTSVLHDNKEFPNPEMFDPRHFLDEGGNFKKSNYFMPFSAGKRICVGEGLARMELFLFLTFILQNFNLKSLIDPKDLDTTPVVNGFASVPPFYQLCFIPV

[11] = system: Rattus norvegicus; test: Improvement histological parameters of knee and ankles in Lewis rat collagen-induced arthritis model at 1 mg/kg, po qd measured on day 17; format: functional, organism-based; set-up: dose 1 mg/kg; details: Ankle/Knee
[12] = system: Rattus norvegicus; test: Toxicity in Sprague-Dawley rat assessed as mortality at 1000 mg/kg during 14 day repeat dose study; format: organism-based; set-up: dose 1000 mg/kg; details: in vivo, 336 h
How it was run: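 14-day repeat-dose rat toxicity study with dose groups of 30, 100, 300 and 1000 mg/kg; animals monitored for tolerability, mortality and CNS clinical signs.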

[13] = Tmax in rat at 1 mg/kg, iv or 1 mg/kg, po; format: ADME, organism-based; details: in vivo

Sequence of Sphingosine 1-phosphate receptor 1 (H9EUW9 whole entry): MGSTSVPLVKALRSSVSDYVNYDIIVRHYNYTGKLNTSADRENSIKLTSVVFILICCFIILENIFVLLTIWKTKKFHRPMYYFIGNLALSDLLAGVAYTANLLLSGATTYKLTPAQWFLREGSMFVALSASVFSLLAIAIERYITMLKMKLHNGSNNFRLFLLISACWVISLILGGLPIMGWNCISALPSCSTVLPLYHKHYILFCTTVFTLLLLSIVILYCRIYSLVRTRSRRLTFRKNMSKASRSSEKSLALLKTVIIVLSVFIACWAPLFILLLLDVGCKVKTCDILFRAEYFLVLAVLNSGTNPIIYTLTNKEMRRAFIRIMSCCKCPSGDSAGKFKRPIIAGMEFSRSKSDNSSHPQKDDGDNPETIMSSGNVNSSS

## O=C(O)C[C@H]1CCc2c1[nH]c1ccc(OCc3ccc(C4CCCC4)c(C(F)(F)F)c3)cc21 [ETRASIMOD]
[1]
  EC50: 0.32 nM
[2]
  Activity: 182.3 g
[3]
  concentration at 48 h: 210 nM
[4]
  IC50: > 50 µM
[5]
  Cmax: 136 µM
[6]
  Emax: 95%
[7]
  CL: 2.23%
[8]
  clearance: 2.42 mL/min/kg
[9]
  Activity: 0.269 inches
[10]
  IC50: > 50 µM
[11]
  Activity: Active
[12]
  Activity: Toxic
[13]
  Tmax: 7.33 h

From ChEMBL document CHEMBL3352115, “Discovery of APD334: Design of a Clinical Stage Functional Antagonist of the Sphingosine-1-phosphate-1 Receptor” (ACS Med Chem Lett, 2014)
